Experimental data reported in ChEMBL document CHEMBL4842356, “Discovery, optimization, and target identification of novel coumarin derivatives as HIV-1 reverse transcriptase-associated ribonuclease H inhibitors” (Eur J Med Chem, 2021).
pEC50, pIC50: −log10 of the molar value.

Experiments:
[1] = test system: Human immunodeficiency virus 1; assay: Antiviral activity against HIV1 L1001 infected in human MT4 cells assessed as protection against virus-induced cytopathic effect incubated for 5 days by MTT assay; type: functional, organism-based; conditions: Human immunodeficiency virus 1, L1001, MT4, 120 h
Summary of the method: (§1)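 MT-4 cells (exponentially growing, resuspended at 6 × 10⁵ cells/mL) exposed to serial five-fold compound dilutions, then infected with mutant HIV-1 stock at 100–300 CCID₅₀; mock-infected wells run in parallel for cytotoxicity. Viability read by MTT at 540 and 690 nm on day 5. Median OD of three wells used; EC₅₀ is the concentration giving 50% protection from viral cytopathicity.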

[2] = test system: Human immunodeficiency virus 1; assay: Antiviral activity against HIV1 harboring reverse transcriptase Y188L mutant infected in human MT4 cells assessed as protection against virus-induced cytopathic effect incubated for 5 days by MTT assay; type: functional, organism-based; conditions: Human immunodeficiency virus 1, MT4, 120 h; summary of the method: as §1
[3] = test system: Human immunodeficiency virus 1; assay: Antiviral activity against HIV1 harboring reverse transcriptase V106A/F227 mutant infected in human MT4 cells assessed as protection against virus-induced cytopathic effect incubated for 5 days by MTT assay; type: functional, organism-based; conditions: Human immunodeficiency virus 1, MT4, 120 h; summary of the method: as §1
[4] = test system: Human immunodeficiency virus 1; assay: Antiviral activity against wild type HIV1 3B infected in human MT4 cells assessed as protection against virus-induced cytopathic effect incubated for 5 days by MTT assay; type: functional, organism-based; conditions: Human immunodeficiency virus 1, 3B, MT4, 120 h
Summary of the method: (§2)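 MT-4 cells (exponentially growing, resuspended at 6 × 10⁵ cells/mL) were seeded onto serial five-fold compound dilutions and infected with 100–300 CCID₅₀ virus stock, or given medium only (mock). Viability was read by MTT at 540 and 690 nm five days after infection, using the median OD of three wells. EC₅₀ is 50% protection from viral cytopathicity. CC₅₀ is 50% loss of viability in mock-infected cells.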

[5] = test system: Human immunodeficiency virus 1; assay: Antiviral activity against HIV1 harboring reverse transcriptase K103N mutant infected in human MT4 cells assessed as protection against virus-induced cytopathic effect incubated for 5 days by MTT assay; type: functional, organism-based; conditions: Human immunodeficiency virus 1, MT4, 120 h; summary of the method: as §1
[6] = test system: Human immunodeficiency virus 1; assay: Antiviral activity against HIV1 RES056 infected in human MT4 cells assessed as protection against virus-induced cytopathic effect incubated for 5 days by MTT assay; type: functional, organism-based; conditions: Human immunodeficiency virus 1, RES056, MT4, 120 h; summary of the method: as §2
[7] = test system: MT4; assay: Cytotoxicity against mock-infected human MT4 cells assessed as reduction in cell viability measured after 5 days by MTT assay; type: functional; conditions: MT4, 120 h, time 5 day; summary of the method: as §2
[8] = target: Human immunodeficiency virus type 1 reverse transcriptase (Human immunodeficiency virus 1, UniProt Q72547); assay: Inhibition of wild type HIV1 Reverse transcriptase RNase H expressed in Escherichia coli using 5'-UUUUUUUUUAGGAUACAUAUGGUUAAAGU-3' oligonucleotide as substrate and DNA21P as primer in presence of [gamma32P]-ATP by PAGE analysis
Summary of the method: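 Wild-type HIV-1 BH10 RT was expressed in E. coli and purified. RNase H activity was measured on a 31-nt RNA, 5′-³²P-labelled, annealed to a 21-nt DNA (31T/21P). Cleaved substrate was quantified without inhibitor (5% DMSO) and with compound over 0.2–100 µM. IC₅₀ values were taken from dose-response curves.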

[9] = test system: Human immunodeficiency virus 2; assay: Antiviral activity against HIV2 ROD infected in human MT4 cells assessed as protection against virus-induced cytopathic effect incubated for 5 days by MTT assay; conditions: Human immunodeficiency virus 2, ISOLATE ROD, MT4, 120 h
[10] = test system: Human immunodeficiency virus 1; assay: Antiviral activity against HIV1 harboring reverse transcriptase Y181C mutant infected in human MT4 cells assessed as protection against virus-induced cytopathic effect incubated for 5 days by MTT assay; type: functional, organism-based; conditions: Human immunodeficiency virus 1, MT4, 120 h; summary of the method: as §1
[11] = test system: Human immunodeficiency virus 1; assay: Antiviral activity against HIV1 harboring reverse transcriptase E138K mutant infected in human MT4 cells assessed as protection against virus-induced cytopathic effect incubated for 5 days by MTT assay; type: functional, organism-based; conditions: Human immunodeficiency virus 1, MT4, 120 h

pIC50 [8]	Compound	pEC50 [1]	pEC50 [2]	pEC50 [3]	pEC50 [4]	pEC50 [5]	pEC50 [6]	CC50 [7] [µM]	pEC50 [9]	pEC50 [10]	pEC50 [11]
4.35	CCCN(C(=O)c1cc2cc([N+](=O)[O-])c(O)c(O)c2oc1=O)[C@@H]1CCc2nc(N)sc2C1				4.55		4.71	> 271	3.84		
4.68	O=C(O)c1cc(NC(=O)c2cc3cc([N+](=O)[O-])c(O)c(O)c3oc2=O)ccc1O				4.00		3.97	> 310	3.94		
< 3.60	CCC1CCN(C2CCN(C(=O)c3cc4cc([N+](=O)[O-])c(O)c(O)c4oc3=O)CC2)CC1				3.68		3.67	> 280	< 3.55		

Second part, the compound before the results:

Compound	pIC50 [8]	pEC50 [1]	pEC50 [2]	pEC50 [3]	pEC50 [4]	pEC50 [5]	pEC50 [6]	CC50 [7] [µM]	pEC50 [9]	pEC50 [10]	pEC50 [11]
Cc1ccnc2c1NC(=O)c1cccnc1N2C1CC1 [NEVIRAPINE]		6.15	< 5.53	< 5.24	5.72	5.55	< 4.82	> 15			
COC(=O)c1cc(NC(=O)c2cc3cc([N+](=O)[O-])c(O)c(O)c3oc2=O)ccc1O	4.91	4.78	4.35	4.00	5.40	5.25		> 300	3.77	4.65	4.65
